A selection: hits, their analogues and other compounds. The true share with any hit is near 2.2%.
RBBP9 inh = human RBBP9 inhibitors, primary screen, biochemical, fluorescence polarization, FP-Rh probe, HTS; Serine hydrolase RBBP9 (Homo sapiens), O75884; recombinant RBBP9; inhibition, % at 7.94 µM; hit rate 0.2% among 220,000;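 active = inhibition above the campaign mean of all tested compounds plus 3 SD, cut at about 14% in these data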
Target sequence (O75884 whole entry, looked up): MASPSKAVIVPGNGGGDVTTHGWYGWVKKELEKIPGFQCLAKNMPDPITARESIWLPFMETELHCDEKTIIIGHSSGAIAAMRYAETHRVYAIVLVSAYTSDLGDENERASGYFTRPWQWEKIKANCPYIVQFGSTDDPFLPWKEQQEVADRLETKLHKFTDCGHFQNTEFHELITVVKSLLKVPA
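Assay system: recombinant human RBBP9; Reagent: Serine-hydrolase probe FP-Rh, 375 nM pre-mixing; Doses: 7.94 µM single dose, 0.794% DMSO; Incubation: 30 min then 45 min, 25 °C; Detection: fluorescence polarization (mP), excitation 525 nm, emission 598 nm; Evaluation: percent inhibition from mP, scaled between DMSO and no-protein wells.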
EBV gp42 inh = Epstein-Barr virus gp42 inhibitors, primary screen, biochemical, uHTS, fluorescence polarization; AID 1085, 2008; Glycoprotein 42 (Epstein-Barr virus (strain AG876)), Q1HVG2; hit rate 0.42% among 220,000; Fluorescence polarization binding assay, mP read-out; inhibition, % (tested at 21.74 µM); in the data active = inhibition above about 50%
Target sequence (Q1HVG2 whole entry, looked up): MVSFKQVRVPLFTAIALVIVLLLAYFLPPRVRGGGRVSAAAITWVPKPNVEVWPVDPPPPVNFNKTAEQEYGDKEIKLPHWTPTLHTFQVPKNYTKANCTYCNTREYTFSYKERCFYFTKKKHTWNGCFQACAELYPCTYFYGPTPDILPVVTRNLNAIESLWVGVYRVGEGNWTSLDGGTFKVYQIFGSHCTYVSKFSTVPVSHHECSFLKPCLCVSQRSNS
Bim-Mcl-1 = inhibitors of Bim peptide binding to Mcl-1, primary screen, biochemical, bead-based flow cytometry, multiplex; Induced myeloid leukemia cell differentiation protein Mcl-1 (Homo sapiens), Q07820; Bim peptide-Mcl-1 binding; inhibition, % at 10 µM; hit rate 0.1% among 190,000; AID 1009, 2008; in the data active = inhibition above about 40%
MCL1-BIM inh = inhibitors of MCL1 binding to BIM-BH3, primary screen, biochemical, fluorescence polarization | Induced myeloid leukemia cell differentiation protein Mcl-1 (Homo sapiens), Q07820 | inhibition, % at 10.9 µM | hit rate 0.68% among 320,000 | GST-MCL1 / FITC-Bim-BH3 fluorescence polarization;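 active = inhibition above the mean inhibition of all tested compounds plus 3 SD, set per campaign, cut at about 40% in these data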;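 also: higher means more loss of mP so more displacement of Bim peptide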
Mcl1 Noxa PPI = Mcl-1/Noxa binding inhibitors, primary screen, biochemical, TR-FRET, 1536-well | TR-FRET Mcl-1/Noxa peptide binding, 2 h | inhibition, % at 21.7 µM | Induced myeloid leukemia cell differentiation protein Mcl-1 (Homo sapiens), Q07820 | hit rate 1.5% among 220,000;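 active = compounds that cut the protein-peptide binding signal by more than 50% relative to plate controls in a single-dose test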;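 also: His-tagged Mcl-1 with rhodamine Noxa BH3 peptide and terbium anti-His antibody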
Mcl1 Bid PPI = Mcl-1/Bid binding inhibitors, primary screen, biochemical, TR-FRET, 1536-well; Induced myeloid leukemia cell differentiation protein Mcl-1 (Homo sapiens), Q07820; TR-FRET Mcl-1/Bid-Dy647 peptide binding; inhibition, % at 21.7 µM; hit rate 0.97% among 220,000; AID 1021, 2008;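 active = compounds that cut the binding signal by more than half at the single screening dose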;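 also: His-tagged Mcl-1 with europium anti-His antibody binding Bid BH3 peptide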
Bcl-xL conf = Bcl-xL inhibitors blocking Bim BH3 binding, confirmation, counter-screen for MCL1 inhibitor project, biochemical, fluorescence polarization. shares compounds with MCL1-BIM inh. GST-Bcl-xL / FITC-Bim BH3 peptide FP binding. inhibition, % at 10.9 µM. hit rate 54% among 1,700. AID 2166, 2009;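 active = inhibition above a cutoff equal to the mean inhibition of all tested compounds plus 3 SD, cut at about 30% in these data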
Target sequence (Q07817 whole entry, looked up): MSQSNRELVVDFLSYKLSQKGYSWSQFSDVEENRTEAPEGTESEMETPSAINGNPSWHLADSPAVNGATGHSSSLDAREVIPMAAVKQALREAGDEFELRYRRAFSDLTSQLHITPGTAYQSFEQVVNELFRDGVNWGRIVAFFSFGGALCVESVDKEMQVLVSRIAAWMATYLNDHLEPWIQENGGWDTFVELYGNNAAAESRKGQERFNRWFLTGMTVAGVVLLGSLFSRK
MCL1 inh confirm = inhibitors of MCL1 binding to BIM-BH3, confirmation, biochemical, fluorescence polarization, triplicate. shares compounds with MCL1-BIM inh. GST-MCL1 / FITC-Bim-BH3 fluorescence polarization. inhibition, % at 10.9 µM. hit rate 61% among 1,700. AID 2168, 2009;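 active = inhibition above the average of all tested compounds plus 3 SD, cut at about 40% in these data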
A number is an active result; 0 = inactive; - = not tested or not shown; + = active, no number.

SMILES	RBBP9 inh	EBV gp42 inh	Bim-Mcl-1	MCL1-BIM inh	Mcl1 Noxa PPI	Mcl1 Bid PPI	Bcl-xL conf	MCL1 inh confirm
COc1ccc(C(=O)N/N=C/c2cc3ccccc3[nH]c2=S)cc1	0	0	0	44	0	0	0	0
Nc1ccc(O)c2c1C(=O)c1ccccc1C2=O	0	125.4	0	157.8	102.8	0	120.4	176.8
COc1ccccc1-n1nnnc1SCC(=O)Nc1ccc(C)c(N)c1	-	-	-	139	-	-	0	0
O=C(Cn1c(=O)n(Cc2ccccc2)c(=O)c2ccccc21)NCc1ccco1	0	0	0	0	0	0	-	-
O=C(CSc1nc2nn(-c3ccccc3)c(=O)c-2c2n1CCCCC2)c1ccc(O)c(O)c1	-	-	-	77.4	-	-	33.5	81.7
O=C(O)c1ccc2c3c(ncnc13)-c1ccccc1C2=O	0	76	0	74	0	0	121	142
O=C(CCNS(=O)(=O)c1cccc2nsnc12)Nc1ccc2c(c1)OCCO2	0	0	0	0	0	0	-	-
CNc1ccccc(-c2ccc3ccccc3n2)c1=O	0	0	0	58.5	0	0	78.6	94.9
Cc1cc(-c2nn(C)c(=O)c3ccccc23)ccc1CNC(=O)NC1CCCCC1	0	0	0	0	0	0	-	-
O=C1C(Nc2cccc(O)c2)=C(N2CCCCC2)C(=O)c2ccccc21	0	0	0	55	0	0	0	0
COc1ccc(N=Nc2nc3cc(Br)c(Br)cc3n2C)c(OC)c1	0	117.9	0	+	0	0	176.3	+
Cc1cccc(C)c1OCC(=O)NCC1CCCO1 (configuration not stated)	0	0	0	0	0	0	-	-
O=C1/C(=C/Nc2ccc3c(c2)OCO3)CCc2ccccc21	0	0	0	0	0	0	-	-
CCCCNC(=O)c1sc(=S)n2c1[nH]c(=O)c1ccccc12	0	0	0	0	0	0	-	-
CCOC(=O)N1CCC(NC(=O)CN(c2ccc(C(C)C)cc2)S(=O)(=O)c2c(C)nn(C)c2C)CC1	-	-	-	0	-	-	-	-
Oc1c(C=Nc2cccc3cccnc23)sc2ccccc12	0	0	0	128	0	0	37	99
CN(C)c1ccc(C(CNC(=O)c2ccc(-c3ccccc3)cc2)N2CCOCC2)cc1 (configuration not stated)	-	-	-	89	-	-	0	0
COc1ccc(CNC(=O)CN(Cc2ccc(C)cc2)C(=O)c2csnn2)cc1	-	-	-	0	-	-	-	-
Cn1ccc2cc3c(cc21)CCN3C(=O)Nc1cccnc1	-	-	-	46.5	-	-	38.6	49.6
Cc1c2ccccc2nc2c(F)c(N(C)C)c(F)c(F)c12	0	197	0	122	0	0	120	134
CCCOP(=O)(c1ccc(N(C)C)cc1)C(Nc1ccccc1)c1ccc(C)cc1 (configuration not stated)	0	0	-	44.2	0	0	0	0
CCOC(=O)c1c(C)nc2sc(C(N)=O)c(N)c2c1-c1ccc(OC)cc1	0	0	0	0	0	0	-	-
COCCn1c(SCC(=O)NC(=O)NC(C)C)nc2ccccc21	0	0	0	0	0	0	-	-
CCn1c(SCC(=O)N2CCOCC2)nc2sc3c(c2c1=O)CCCC3	0	0	0	0	0	0	-	-
COc1ccc(CNC(=O)CCC(=O)N2CCN(S(=O)(=O)c3ccc(Cl)cc3)CC2)cc1	0	0	0	0	0	0	-	-
SMILES	RBBP9 inh	EBV gp42 inh	Bim-Mcl-1	MCL1-BIM inh	Mcl1 Noxa PPI	Mcl1 Bid PPI	Bcl-xL conf	MCL1 inh confirm
COC(=O)c1ccc(/C=N/n2c(C)nc3ccccc3c2=O)cc1	-	-	-	0	-	-	-	-
Cc1nc2c(c(=O)n1CCC1=CCCCC1)c1nc3ccccc3nc1n2/N=C/c1ccco1	0	0	0	48.9	94.2	73.8	31.8	57.6
COc1ccc(C2=CC3=C(Br)C(=O)C(C)(OC(=O)c4ccco4)C(=O)C3=CO2)cc1 (configuration not stated)	-	0	-	54	63	0	35	76
Cc1ccccc1CSc1nc(C(C)(C)C)cc(=O)[nH]1	0	0	0	0	0	0	-	-
COCCCNC(=S)N1CCC(NC(=O)c2ccco2)CC1	0	0	0	0	0	0	-	-
CCOC(=O)c1c(C)[nH]c(C(=O)CN(C)CC(=O)Nc2ccccc2Cl)c1C	-	-	-	0	-	-	-	-
NC(=O)c1ccc(-c2nnc(Nc3ccc(S(N)(=O)=O)cc3)c3ccccc23)cc1	-	-	-	0	-	-	-	-
CC(=O)OCC1=C(C(=O)O)N2C(=O)C(NC(=O)c3ccc(COc4cccc(Cl)c4Cl)o3)C2SC1 (configuration not stated)	0	0	0	51	0	0	0	66
COc1ccc(S(=O)(=O)N2CCCCC2)cc1NC(=O)C1COc2ccccc2O1 (configuration not stated)	-	-	-	0	-	-	-	-
COc1ccc(CCN2CC(C(=O)NCc3nc(C)c(C)s3)CCC2=O)cc1 (configuration not stated)	-	-	-	0	-	-	-	-
Cc1cc(C)c(S(=O)(=O)NCC(=O)NCc2ccco2)c(C)c1	0	0	0	0	0	0	-	-
COc1cccc(C(=O)Nc2ccc3c(c2)C(=O)c2ccccc2C3=O)c1	0	0	0	77.1	75.4	73.5	0	0
CCOCCCn1c(=NC(=O)c2cccs2)c(C#N)cc2c(=O)n3cccc(C)c3nc21	0	54	-	151	0	0	115	142
CC[C@@]1(O)C(=O)OCc2c1cc1n(c2=O)Cc2cc3c(CN(C)C)c(O)ccc3nc2-1	-	-	-	+	-	-	+	+
O=C1CCCC2=C1Sc1ccccc1N2	0	65	-	69	0	0	53	78
COc1ccc(NC2c3ncccc3C(=O)N2Cc2cccs2)cc1 (configuration not stated)	0	0	0	0	0	0	-	-
Cc1oc2c(cc(NS(=O)(=O)c3ccc4c5c(cccc35)C(=O)N4)c3ccccc32)c1C(=O)OC(C)C	0	0	0	0	0	0	-	-
CN1CCN(C(c2ccc(Br)cc2)c2cc(Cl)c3cccnc3c2O)CC1 (configuration not stated)	-	-	-	40	-	-	47	106

Screening data: PubChem BioAssay, several laboratories
